Sampled rows, rich in hits. Any-hit rate of the full collection: about 1.4%.
IDE act – IDE (human) activation, cell-based. HEK cells, FAbeta-B cleavage, fluorescence polarization; 0% vehicle, 100% cell-free pure enzyme wells. activation, % at 5.96 µM. actives 0.073% (n = 340,000);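 active = activation above the mean of all tested compounds plus 3 SD, set per screening campaign, cut at about 17% in these data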
IDE cell inh – inhibits human insulin-degrading enzyme in HEK cells. P14735. FAbetaB cleavage, fluorescence polarization. inhibition, % at 5.59 µM. actives 0.41% (n = 320,000). AID 434962;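 active = percent inhibition above the average of all tested compounds plus 3 SD, set per screening campaign, cut at about 16% in these data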;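 also: IDE supplied by intact live HEK cells; FP after avidin binding of uncleaved biotin substrate so inhibition keeps polarization high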
CSN inh – CSN deneddylation inhibition; Q92905; Purified CSN, SCF-Nedd8-OG deneddylation, fluorescence polarization; inhibition, % at 12.5 µM; actives 0.38% (n = 360,000);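 active = pattern-corrected inhibition above about 35%, with an unprinted fluorescence ratio check between 0.5 and 1.5, limit read from the data, passing the limit was not always enough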
Target sequence (Q92905 whole entry, looked up, one chain of several): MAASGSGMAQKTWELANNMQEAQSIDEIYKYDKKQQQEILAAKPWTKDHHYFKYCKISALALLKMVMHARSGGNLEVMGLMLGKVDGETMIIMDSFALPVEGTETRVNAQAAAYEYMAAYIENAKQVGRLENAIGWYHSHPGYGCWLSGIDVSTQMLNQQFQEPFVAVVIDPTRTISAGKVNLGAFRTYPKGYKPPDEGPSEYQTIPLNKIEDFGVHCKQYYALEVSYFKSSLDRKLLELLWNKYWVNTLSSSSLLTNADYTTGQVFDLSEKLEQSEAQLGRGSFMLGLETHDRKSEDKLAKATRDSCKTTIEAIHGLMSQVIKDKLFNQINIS
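Detection – fluorescence polarization · System – HEK293T-derived human Csn5 enzyme · Controls – substrate-only high control, full reaction low control · Timing – 90 min, room temperature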
HNF4A DNA FP – change in binding of human HNF4 alpha to DNA; P41235; HNF4a-FITC DNA binding, fluorescence polarization, 1 h; activity change, % at 10 µM; actives 0.3% (n = 360,000); AID 1224865; in the data active = activity change above about 30%, passing the limit was not always enough
TPT1 inh – blocks Candida albicans tRNA 2'-phosphotransferase; recombinant caTPT1, FP RNA substrate dephosphorylation; inhibition, % at 5 µM; actives 0.81% (n = 300,000); AID 1962;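 active = inhibition above the mean of all tested compounds plus 3 SD, set per screening campaign, cut at about 24% in these data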
Numbers stand for hits.

How did O=C(O)CCCC[C@@H]1SC[C@@H]2NC(=O)N[C@@H]21 do in these assays?
IDE act: 64; IDE cell inh: inactive; CSN inh: inactive; HNF4A DNA FP: inactive; TPT1 inh: inactive

Results for CC(C)c1cc(Cn2c3ccccc3c(=O)n2C(C)Cn2cc(CCCC#N)nn2)on1 (stereo not drawn) ?
CSN inh: inactive; HNF4A DNA FP: inactive

What do the screens show for `CC(=O)OCCn1c2nc(=O)[nH]c(=O)c-2nc2cc(C)c(C)cc21`?
IDE act: 75; CSN inh: inactive; HNF4A DNA FP: inactive

How did COc1ccc(C(=O)N/N=C/c2c[nH]c3ccccc23)cc1 do in these assays?
IDE act: inactive; IDE cell inh: inactive; CSN inh: inactive; HNF4A DNA FP: inactive; TPT1 inh: inactive

What do the screens show for `COc1cc(/C=N/Nc2snc(SC)c2C#N)ccc1O`?
IDE act: inactive; IDE cell inh: inactive; CSN inh: inactive; HNF4A DNA FP: inactive; TPT1 inh: inactive

Results for Fc1ccc(-c2nnc(Cc3ccc(Cl)cc3)o2)cc1 ?
IDE act: inactive; IDE cell inh: inactive; CSN inh: inactive; HNF4A DNA FP: 61; TPT1 inh: inactive

Results for CS(=O)(=O)Nc1ccc(C2=NN(S(C)(=O)=O)C(c3ccc4c(c3)OCO4)C2)cc1 (stereo not drawn) ?
IDE act: inactive; IDE cell inh: inactive; CSN inh: inactive; HNF4A DNA FP: 79; TPT1 inh: inactive

Results for Cc1cccc(OCC(=O)NNC(=O)c2ccc3nc[nH]c3c2)c1 ?
IDE act: inactive; IDE cell inh: inactive; CSN inh: inactive; HNF4A DNA FP: inactive

How did COc1ccccc1N1C(=O)C2C(C(=O)c3ccccc3)=NN(c3ccccc3)C2C1=O (stereo not drawn) do in these assays?
IDE act: inactive; IDE cell inh: inactive; CSN inh: inactive; HNF4A DNA FP: inactive; TPT1 inh: inactive

What do the screens show for `CCOc1ccc(/C=C2/SC(=S)N(C(C(=O)O)c3ccccc3)C2=O)cc1OCC` (stereo not drawn)?
IDE act: inactive; CSN inh: inactive; HNF4A DNA FP: inactive

What do the screens show for `O=C(Nc1ncccn1)c1ccc([N+](=O)[O-])o1`?
IDE act: inactive; IDE cell inh: inactive; CSN inh: 64; HNF4A DNA FP: 78; TPT1 inh: inactive

How did COCc1cc(NCc2ccc(Cl)cc2)nc(C)n1 do in these assays?
IDE act: inactive; IDE cell inh: inactive; CSN inh: inactive; HNF4A DNA FP: inactive; TPT1 inh: inactive

How did COc1ccc2c(COC(=O)c3n[nH]c4ccccc34)cc(=O)oc2c1 do in these assays?
IDE act: inactive; IDE cell inh: inactive; CSN inh: 38; HNF4A DNA FP: inactive; TPT1 inh: inactive

Results for N#Cc1ccc(COc2ccc(CCO)cc2-n2nc3ccccc3n2)cc1 ?
IDE act: inactive; IDE cell inh: inactive; CSN inh: 100; HNF4A DNA FP: inactive; TPT1 inh: inactive

What do the screens show for `CCOC(=O)[C@]12CCC=C1N(Cc1ccc(Cl)cc1Cl)C(=O)[C@H](CC(=O)NCCCOC)C2`?
CSN inh: inactive; HNF4A DNA FP: inactive

How did O=c1oc2ccccc2nc1/C=C(O)/C=C/c1ccc(F)cc1 do in these assays?
IDE act: inactive; IDE cell inh: inactive; CSN inh: inactive; HNF4A DNA FP: inactive; TPT1 inh: inactive

How did O=C(NCC1CCCO1)c1[nH]c(C(F)(F)F)nc1-c1ccccc1 (stereo not drawn) do in these assays?
CSN inh: inactive; HNF4A DNA FP: inactive

What do the screens show for `Cc1onc(-c2ccccc2Cl)c1C(=O)NCc1ccco1`?
IDE act: inactive; IDE cell inh: inactive; CSN inh: 49; HNF4A DNA FP: inactive; TPT1 inh: inactive

What do the screens show for `Nc1nc(N)c2c(ccc3c2ccn3Cc2cccc([N+](=O)[O-])c2)n1`?
CSN inh: inactive; HNF4A DNA FP: inactive

How did CC(C)C[C@H]1CNC(=S)N1C[C@H]1CCCN1C[C@H](CC(C)C)N1C[C@H](Cc2ccccc2)N(CCc2ccccc2)C1=S do in these assays?
CSN inh: 110; HNF4A DNA FP: inactive

Results for CCOC(=O)C1=CCN(S(=O)(=O)c2ccccc2C)C1c1ccc(C)cc1 (stereo not drawn) ?
CSN inh: inactive; HNF4A DNA FP: inactive

Results for CC(=O)N1CCc2cc(N=NC3=C(O)CCCC3=O)ccc21 ?
IDE act: inactive; IDE cell inh: inactive; CSN inh: inactive; HNF4A DNA FP: 43; TPT1 inh: inactive

How did CSCCC(NC(=O)c1ccco1)C(=O)NCCc1ccc(Cl)cc1 (stereo not drawn) do in these assays?
IDE act: inactive; IDE cell inh: inactive; CSN inh: 37; HNF4A DNA FP: inactive

Results for Cc1ccc([C@H]2C(C(=O)O)=CCN2S(=O)(=O)c2ccc(C)cc2)cc1 ?
CSN inh: inactive; HNF4A DNA FP: inactive

What do the screens show for `CCOC(=O)c1c(Nc2ccccc2OCCOC)n[nH]c1C`?
IDE act: inactive; IDE cell inh: inactive; CSN inh: inactive; HNF4A DNA FP: inactive; TPT1 inh: inactive

Results for CCN1CCN(c2cc(C)c3cc(NC(=S)N4CCOCC4)ccc3n2)CC1 ?
IDE act: inactive; IDE cell inh: inactive; CSN inh: inactive; HNF4A DNA FP: inactive; TPT1 inh: inactive

How did Cc1ccc(-c2csc(NC(=O)CCNC(=O)c3ccco3)n2)cc1 do in these assays?
IDE act: inactive; IDE cell inh: inactive; CSN inh: inactive; HNF4A DNA FP: 40; TPT1 inh: inactive

What do the screens show for `CC(=O)c1cccc(NS(=O)(=O)N(C)C)c1`?
IDE act: inactive; IDE cell inh: inactive; CSN inh: inactive; HNF4A DNA FP: 50; TPT1 inh: inactive

What do the screens show for `Cn1c2c(c(=O)n(C)c1=O)C(C(F)(F)F)(C(F)(F)F)N=C(CCC1CCCCC1)N2`?
IDE act: inactive; IDE cell inh: inactive; CSN inh: 54; HNF4A DNA FP: inactive; TPT1 inh: inactive

What do the screens show for `CCOc1cc(-c2cc(-c3ccccc3)nc(N)c2C#N)ccc1O`?
IDE act: inactive; IDE cell inh: inactive; CSN inh: inactive; HNF4A DNA FP: 28; TPT1 inh: inactive

What do the screens show for `Cc1ccc(S(=O)(=O)CCC(=O)OC(C)C(=O)N2CCc3ccccc32)cc1` (stereo not drawn)?
IDE act: inactive; IDE cell inh: inactive; CSN inh: 40; HNF4A DNA FP: inactive; TPT1 inh: inactive

How did CN(C)c1ccc(/C=C/c2ccc3c4ccccc4ccc3[n+]2-c2ccccc2)cc1 do in these assays?
IDE act: inactive; CSN inh: 57; HNF4A DNA FP: inactive

What do the screens show for `CCCOc1ccc(C2/C(=C(/O)c3ccc(F)cc3)C(=O)C(=O)N2CCCN(C)C)cc1` (stereo not drawn)?
IDE act: inactive; IDE cell inh: inactive; CSN inh: 39; HNF4A DNA FP: inactive; TPT1 inh: inactive

Results for Cn1cccc1C(C#N)(CC#N)c1cccc(F)c1C#N (stereo not drawn) ?
IDE act: inactive; IDE cell inh: inactive; CSN inh: 101; HNF4A DNA FP: inactive; TPT1 inh: inactive

How did O=C1NC[C@H](CCCCN2C[C@H](Cc3ccccc3)N(CCc3ccc(O)cc3)C(=O)C2=O)N(CC2CCCCC2)C1=O do in these assays?
CSN inh: inactive; HNF4A DNA FP: inactive

How did COc1ccccc1C1CC(c2cccc(NS(C)(=O)=O)c2)=NN1S(=O)(=O)c1ccccc1 (stereo not drawn) do in these assays?
IDE act: inactive; IDE cell inh: inactive; CSN inh: inactive; HNF4A DNA FP: 81; TPT1 inh: inactive

Results for Cc1ccc(S(=O)(=O)/N=C2/NC(=O)/C(=C/c3ccccn3)S2)cc1 ?
IDE act: inactive; IDE cell inh: inactive; CSN inh: inactive; HNF4A DNA FP: inactive; TPT1 inh: inactive

High-throughput results from PubChem.
